# In ChEMBL document CHEMBL3120053, “Airborne antituberculosis activity of Eucalyptus citriodora essential oil” (J Nat Prod, 2014):
# System: Mycobacterium tuberculosis
# Assay: Antimicrobial activity against Mycobacterium tuberculosis H37Rv assessed as growth inhibition by gaseous contact assay relative to control
# Format: functional
# Procedure, shortened: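 Gaseous contact (microatmosphere) assay. Virulent pan-sensitive M.tb H37Rv (ATCC 27294) frozen stocks were diluted so 100 μL gave 200−400 colonies on Middlebrook 7H11 agar, then dried 4−5 h at room temperature. 5 μL of sample in EtOAc (100 mg/mL) went on a filter disk in the inverted lid (≈70 cm3 headspace). Plates were sealed, held at 37 °C, cfu counted at 21 days, and % inhibition calculated.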
row,SMILES,growth inhibition (GI) [%]
1,CC12CCC(CC1)C(C)(C)O2 [EUCALYPTOL],0
2,C=C(C)[C@@H]1CC[C@@H](C)C[C@H]1O [ISOPULEGOL],64
3,CC(C)=CCCC(C)CCO (centres undefined) [CITRONELLOL],100
4,CC(C)=CCC[C@H](C)CC=O [(-)-CITRONELLAL],18

# System: not listed separately
# Assay: Partition coefficient, log K of the compound in n-hexane/methyl tert-butylether/acetonitrile 10:1:10 solvent system by HSCCC/EECCC analysis
# Format: physicochemical
# Procedure, shortened: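 K values derived from volumetric measurements of the HSCCC run. Fraction collection began 1 h after loading at 4 min (6 mL) per fraction. Elution ran 5 h, then sweep elution and extrusion of the stationary phase for another 5 h, giving 160 TLC-monitored fractions.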
row,SMILES,log K
1,CC1=CC[C@H]2C(C)=CC[C@@H](C(C)C)[C@@H]2C1,2.98
2,CC(C)=CCC/C(C)=C/CC/C(C)=C/CO [FARNESOL],1.79
3,C=C1CCC[C@]2(C)CC[C@@H](C(C)(C)O)C[C@@H]12 [BETA-EUDESMOL],1.6
4,C=C(C)[C@@H]1CC[C@@H](C)C[C@H]1OC(C)=O,1.55
5,C=C(C)[C@H]1CC[C@@H](C)C[C@H]1O (relative stereo),2.98
6,C[C@@H]1CC[C@@H]2[C@@H]1[C@H]1[C@@H](CC[C@@]2(C)O)C1(C)C [GLOBULOL],1.79
7,C/C1=C\CC(C)(C)/C=C/C[C@@]2(C)O[C@@H]2CC1,1.55
8,CC(=O)OCCC(C)CCC=C(C)C (centres undefined) [CITRONELLYL ACETATE],1.55
9,CC1=C[C@@H]2C(=C(C)CC[C@H]2C(C)C)CC1 [(+)-DELTA-CADINENE],2.98
10,Cc1cc(C(C)(C)C)cc(C(C)(C)C)c1O,1.79
11,C[C@@H]1CC[C@H]2[C@@H]1[C@H]1[C@@H](CC[C@]2(C)O)C1(C)C,1.55
12,C=C1CC[C@@H]2[C@H]([C@H]3[C@H]1CC[C@]3(C)O)C2(C)C [SPATHULENOL],1.18
13,C=C1CC[C@@H]2[C@H]([C@@H]3[C@H](C)CC[C@H]13)C2(C)C,2.98
14,C[C@H]1CC[C@@H]2[C@H]1[C@@H]1[C@H](CC[C@]2(C)O)C1(C)C,1.18
15,C=C(C)[C@@H]1CC[C@@H](C)C[C@H]1O [ISOPULEGOL],0.87
16,CC1=C[C@@H]2[C@@H](CC1)[C@@](C)(O)CC[C@H]2C(C)C [T-CADINOL],1.55

row,SMILES,log K
1,CC12CCCCC1=CC(=O)CC2 (centres undefined),1.55
2,C=C1CCCC(C)(C)[C@H]2C=C(C)CC[C@@H]12,1.6
3,CC1=CC[C@@H](C(C)(C)O)CC1 [ALPHA-TERPINEOL],0.82
4,C=CC(C)(O)CCC=C(C)C (centres undefined) [LINALOOL],0.74
5,CC(C)=CCC/C(C)=C/CC/C(C)=C/C=O,1.79
6,CC(C)=CCCC(C)CCO (centres undefined) [CITRONELLOL],0.69
7,CC1(C)C[C@H]2[C@H]1CC[C@]1(C)CCC[C@@]2(O)C1,1.6
8,CC(C)=CCC/C(C)=C/CC/C(C)=C/CC/C(C)=C/CO [GERANYLGERANIOL],1.6
9,CC(C)=CCC[C@H](C)CC=O [(-)-CITRONELLAL],1.02
10,C=C(C)[C@@H]1CC[C@@]2(C)CCCC(=C)[C@@H]2C1 [BETA-SELINENE],1.79
11,CC1=C[C@H]2[C@H](C(C)C)CC[C@@H](C)[C@]2(O)CC1,1.8
12,C[C@@H]1CC[C@@H](C(C)(C)O)C(O)C1 (some centres undefined),0.87
13,CC1=CCC[C@]2(C)CC[C@@H](C(C)(C)O)C[C@@H]12,1.8
14,C=C1CC/C=C(\C)CC[C@@H]2[C@@H]1CC2(C)C [BETA-CARYOPHYLLENE],2.98
15,C=C(C)[C@H]1CC[C@H](C)C[C@H]1O (relative stereo),0.82

# System: Mycobacterium tuberculosis
# Assay: Antimicrobial activity against Mycobacterium tuberculosis H37Rv by BACTEC radiometric assay
# Format: functional
row,SMILES,MIC [µg/mL]
1,CC(C)=CCC/C(C)=C/CC/C(C)=C/CO [FARNESOL],8
2,CC(C)=CCC/C(C)=C\CO [NEROL],128
3,CC(C)=CCC/C(C)=C/CO [GERANIOL],64
4,CC(C)=CCCC(C)CCO (centres undefined) [CITRONELLOL],64
